Data on four compounds can be found in paper PMC3947005 (Cancer research, 2013).

Assay [1] relates to MPNSTs from the cis-Nf1+/-;p53+/- mouse model. Conditions: ref [7], [44]; cited from earlier work.
The test system of the next assay is pAKT in sMPNST cells. Put plainly: Phospho-AKT Western blot. The note with it: 20 µM for 30 or 60 minutes. Type of assay: cell-based, mouse. In short, it runs like this:
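Mouse sMPNST cells exposed to a PI3K-inhibitor test compound at 20 µM for 30 or 60 min. Cells collected, trypsinized and lysed in RIPA buffer. Lysates resolved on 5–20% SDS-PAGE gels and immunoblotted for phospho-AKT and total AKT, with αTubulin or GAPDH as loading reference.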
A general note: Immunoblotting shows a protein as a band on a membrane.

The test system of another assay is pERK in sMPNST cells. The assay can be described thus: Phospho-ERK Western blot. It counts as cell-based, mouse. Conditions: 10 µM for 30 minutes. An outline of the steps:
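Mouse sMPNST cells treated with test compound at 10 µM for 30 min, then trypsinized and lysed in RIPA buffer. Lysates run on 5–20% SDS-PAGE gels and immunoblotted for phospho-ERK and total ERK, with αTubulin or GAPDH as loading reference.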

The subject of a further assay is sMPNST cells. Put plainly: CellTiter-Glo ATP luminescence assay, dose response. It counts as cell-based, mouse. Conditions: rapamycin alone. In general terms: ATP-based viability assays read luminescence as a measure of living cells.
A further assay has as its system pS6 in sMPNST cells. The assay can be described thus: pS6 Western blot. It counts as cell-based, mouse. Conditions: 0.05 µM (50 nM) for 30 or 60 min. In short, it runs like this:
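Mouse sMPNST cells exposed to test compound at 0.05 µM (50 nM) for 30 or 60 min. Cells collected, trypsinized and lysed in RIPA buffer. Lysates resolved on 5–20% SDS-PAGE gels and probed for phospho-S6.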

As for `c1cc(CN2CCCNCCNCCCNCC2)ccc1CN1CCCNCCNCCCNCC1` [AMD3100], the “inhibition of MPNSTs” value in assay [1] was “inhibit MPNSTs”.

As for `O=c1cc(N2CCOCC2)oc2c(-c3ccccc3)cccc12` [LY294002], the pAKT inhibition entry in the assay with pAKT in sMPNST cells was “effective pAKT inhibition”.

Take `N#CC(=C(/N)Sc1ccccc1N)/C(C#N)=C(/N)Sc1ccccc1N` [U0126]: the Phospho-ERK inhibition entry in the assay with pERK in sMPNST cells is “verified by Western blotting”.

For `CO[C@H]1C[C@@H]2CC[C@@H](C)[C@@](O)(O2)C(=O)C(=O)N2CCCC[C@H]2C(=O)O[C@H]([C@H](C)C[C@@H]2CC[C@@H](O)[C@H](OC)C2)CC(=O)[C@H](C)/C=C(\C)[C@@H](O)[C@@H](OC)C(=O)[C@H](C)C[C@H](C)/C=C/C=C/C=C/1C` [rapamycin], in the assay with sMPNST cells, the “sMPNST cellular growth response” value is “relatively resistant”. The pS6 levels entry in the assay on pS6 in sMPNST cells is recorded as “decreased pS6 levels”. In assay [1], the “inhibition of MPNSTs” value is on record as “inhibit MPNSTs”.
